Shown are actives, neighbours in structure and some others; about 1.9% of the full set was active somewhere.
LEDGF integ inh: blocks HIV-1 LEDGF/p75-dependent DNA integration. TR-FRET IN-LEDGF/p75 DNA integration, Eu/Cy5. inhibition, % at 3.7 µM. 0.64% of 370,000 active;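 active means inhibition above the screen-wide mean plus 3 SD, cut at about 13% in these data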;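 further: signal is the Cy5 over europium emission ratio at 671 and 618 nm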
MBD2 DNA inh: blocks human MBD2 binding to methylated DNA | AID 686964 | TR-FRET, MBD2 binding to methylated oligonucleotide | Q9UBB5 | inhibition, % at 4.4 µM | 0.31% of 370,000 active; in the data active means inhibition above about 13%
TDP2 inh: TDP2 (human) inhibition, absorbance primary screen; recombinant TDP2, T5PNP hydrolysis, p-nitrophenol absorbance 415 nm; inhibition, % at 12.8 µM; 0.34% of 370,000 active; AID 720702;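 active means inhibition above the mean of all tested compounds plus 3 SD, set per campaign, cut at about 25% in these data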
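Material: recombinant human TDP2; quantity: TDP2 enzyme at 120 nM final; medium: Tris-HCl pH 7.5 with MgCl2; compound: single concentration, 12.8 µM nominal, with 1% DMSO; incubation: 2 h enzyme incubation at 37 °C; signal: epi absorbance; measure: percent inhibition; benchmarks: high control without enzyme, low control DMSO plus TDP2; repeats: singlicate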
DDE Tn6 FP inh: inhibitors of Tn6 peptide binding to human fibrin DD(E); Fibrin DD(E) TRITC-Tn6 fluorescence polarization displacement; 0.21% of 370,000 active; P02675; inhibition, % at 8.3 µM;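 active means inhibition above a per-campaign cutoff: mean of compounds within control limits plus 3 SD, cut at about 15% in these data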
UHRF1 binding: UHRF1 methyl-DNA binding inhibition; UHRF1 binding to methylated oligo, TR-FRET; inhibition, % at 4.4 µM; 0.75% of 370,000 active; in the data active means inhibition above about 21%;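 further: UHRF1 SRA domain binding a hemimethylated CpG hairpin DNA probe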
Target sequence (Q96T88 whole entry, looked up, the tested form may be a part): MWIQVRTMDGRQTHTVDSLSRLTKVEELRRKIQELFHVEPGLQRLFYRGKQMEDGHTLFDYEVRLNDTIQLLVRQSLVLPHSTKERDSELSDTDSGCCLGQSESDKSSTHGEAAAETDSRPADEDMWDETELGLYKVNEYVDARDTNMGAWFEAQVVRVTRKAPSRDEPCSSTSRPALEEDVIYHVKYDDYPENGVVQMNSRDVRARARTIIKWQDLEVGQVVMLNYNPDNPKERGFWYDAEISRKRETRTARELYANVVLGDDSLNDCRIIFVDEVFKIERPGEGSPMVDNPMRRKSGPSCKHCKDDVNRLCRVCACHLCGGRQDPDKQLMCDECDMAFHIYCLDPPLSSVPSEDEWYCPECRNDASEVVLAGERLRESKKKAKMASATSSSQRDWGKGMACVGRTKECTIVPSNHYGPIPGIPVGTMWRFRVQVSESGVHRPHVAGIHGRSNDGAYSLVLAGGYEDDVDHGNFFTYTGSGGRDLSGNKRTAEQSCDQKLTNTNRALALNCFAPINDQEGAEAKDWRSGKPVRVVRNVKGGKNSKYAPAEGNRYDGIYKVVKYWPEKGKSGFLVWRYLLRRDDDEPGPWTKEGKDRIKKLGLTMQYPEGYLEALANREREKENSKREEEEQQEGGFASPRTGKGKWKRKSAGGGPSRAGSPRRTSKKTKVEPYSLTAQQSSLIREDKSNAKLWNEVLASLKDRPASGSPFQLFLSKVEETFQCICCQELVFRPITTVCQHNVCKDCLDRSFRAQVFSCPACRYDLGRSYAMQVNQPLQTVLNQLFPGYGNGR
DDE Tn7 FP inh: inhibitors of Tn7 peptide binding to human fibrin DD(E); P02675; FP displacement of FITC-Tn7 peptide from fibrin DD(E); 0% = median of compound wells per plate; inhibition, % at 8.3 µM; 0.13% of 370,000 active;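 active means inhibition above the mean of compounds falling within the control limits plus 3 SD of them, cut at about 14% in these data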
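Also added: labelled Tn7 tracer, 0.1 µM; Assay system: human fibrin DD(E) protein; Amount: 2 µM fibrin DD(E); Schedule: 10 min compound pre-incubation, 3 h probe incubation at room temperature; Repeats: one replicate per compound; Read-out basis: percent inhibition; Measured by: fluorescence polarization of the labelled Tn7 tracer.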
IN multimer act: counter-screen for LEDGF/p75 integration inhibitors: HIV-1 integrase multimerization activators; shares compounds with LEDGF integ inh; TR-FRET HIV-1 integrase multimerization, biochemical; activation, % at 7.7 µM; 17% of 2,000 active; AID 1053131; in the data active means activation above about 8.9%
TR-FRET interf: counter-screen for LEDGF/p75 integration inhibitors: TR-FRET optical interference; shares compounds with LEDGF integ inh; TR-FRET optical interference counterscreen, HIV-1 IN multimerization; inhibition, % at 7.7 µM; 2,000 tested, under 10 active; AID 1053135;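 active means inhibition above the mean over all tested compounds plus 3 SD, which no compound reached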
IN-LEDGF confirm: LEDGF/p75-dependent HIV-1 integration inhibition, confirmation; shares compounds with LEDGF integ inh; TR-FRET LEDGF/p75-dependent HIV-1 integration, biochemical; inhibition, % at 3.7 µM; 36% of 2,000 active; in the data active means inhibition above about 14%
Numbers stand for hits; 0 = inactive; - = not tested or not shown.

SMILES	LEDGF integ inh	MBD2 DNA inh	TDP2 inh	DDE Tn6 FP inh	UHRF1 binding	DDE Tn7 FP inh	IN multimer act	TR-FRET interf	IN-LEDGF confirm
CN[C@H]1C[C@H]2c3[nH]c4cccc(-c5ccccc5)c4c3CCN2C[C@H]1[C@H](C)O	0	0	0	0	0	0	-	-	-
CC1(OC(=O)c2ccc(Cl)nc2)C(=O)C=C2C=C3CCCN3C=C2C1=O (centres undefined)	18	0	0	0	0	0	0	0	42
COc1ccc2nc(N3C(=O)C(O)=C(C(=O)c4ccco4)C3c3ccc(C)o3)sc2c1 (centres undefined)	14	0	0	0	0	0	0	0	0
Cc1cccc(NC(=O)c2ccccc2SCc2ccc(F)cc2)n1	53	0	0	0	0	0	0	0	0
Cc1ccc(C)c(N2CCN(S(=O)(=O)c3ccc(-c4ccc(=O)[nH]n4)o3)CC2)c1	0	0	0	0	0	0	-	-	-
O=C(O)CCCNC(=O)/C=C/c1ccco1	38	0	0	0	58	0	38	0	87
CCCCCCCCCSc1n[nH]c(N)n1	46	0	0	0	0	0	0	0	0
CCOC1=C2[C@@H](CN(S(=O)(=O)c3ccccc3C)[C@H]2c2ccc(Cl)cc2)[C@H]2C(=O)N(c3ccccc3)C(=O)[C@H]2C1	37	0	0	0	0	0	0	0	0
O=C(CC1CCCC1)N[C@H](C(=O)N1CCC[C@H]1C(=O)NC1CCCC1)C1CCCCC1	0	0	0	0	0	0	-	-	-
O=C(/C=C/c1ccco1)Nc1ccccc1C(=O)Nc1cccc(C(=O)O)c1	25	0	0	0	0	0	0	0	19
Cc1cc(C(C)(C)C)cc(C)c1S(=O)(=O)N1CCN(C(=O)c2cc([N+](=O)[O-])c[nH]c2=O)CC1	28	0	0	0	0	0	0	0	0
O=C1C=C(Nc2ccccc2)c2ccccc2C1=O	0	0	0	0	0	0	-	-	-
COc1ccccc1NC(=O)CSCC(=O)N1c2ccccc2CCc2ccccc21	13	0	0	0	0	0	0	0	0
COc1ccc(C(=O)NC(=S)N(Cc2ccccc2)Cc2ccccc2)cc1	15	0	0	0	0	0	0	0	0
CCCCCCCCN1C(=O)[C@@H](CC(=O)N2CCN(C(=O)C3CC3)CC2)C[C@@]2(C(=O)OC)C1=C[C@H](COCc1ccccc1)O[C@@H]2C	0	0	0	0	0	0	-	-	-
CN1CCN(C2=C(NS(=O)(=O)c3cccs3)C(=O)c3ccccc3C2=O)CC1	0	0	0	0	0	0	-	-	-
CCOC(=O)C1(CCOc2ccccc2)CCN(Cc2ccc(CO)o2)CC1	18	0	0	0	0	0	0	0	0
Cc1ccc(S(=O)(=O)N2CCCC2)cc1C(=O)N1CCN(Cc2ccccc2)CC1	22	0	0	0	0	0	0	0	0
Cc1nn(Cc2ccc(F)cc2)c(C)c1NC(=O)c1noc2c1CCCCC2	40	0	0	0	0	0	0	0	0
COc1ccc2c(c1)[C@@H](NC(=O)c1ccncc1)[C@H](C)[C@H]2c1ccccc1	0	0	0	0	0	0	-	-	-
N#Cc1nc(-c2cccc(Cl)c2)oc1N1CCC(C(N)=O)CC1	26	0	0	0	0	0	0	0	0
Cc1ccccc1-c1ccc2c(c1)[C@@H]1C[C@H](N(C)CC3CCCCC3)[C@H]([C@H](C)O)CN1CC2	0	0	0	0	0	0	-	-	-
O=C(/C=C/c1ccco1)Nc1ccccc1C(=O)O	17	0	0	0	24	0	0	0	33
O=C(CSc1nc2ncccc2[nH]1)NC1CCCCC1	0	0	0	0	0	0	-	-	-
O=C1c2ccccc2C(=O)N1c1ccccc1	0	0	0	0	0	0	-	-	-
SMILES	LEDGF integ inh	MBD2 DNA inh	TDP2 inh	DDE Tn6 FP inh	UHRF1 binding	DDE Tn7 FP inh	IN multimer act	TR-FRET interf	IN-LEDGF confirm
Cc1ccccc1NC(=O)CCCNC(=O)c1ccc(Cl)cc1	0	0	0	0	0	0	-	-	-
COc1ccc(OC)c(CNC(=O)CCNC(=O)Cn2ccc3ccccc3c2=O)c1	47	0	0	0	0	0	0	0	0
O=C(Cn1nnc2ccccc2c1=O)NCCc1ccccc1	0	0	0	0	0	0	-	-	-
O=S1(=O)c2cc(Cl)ccc2N2CC[C@H](C2)N1Cc1ccc(Cl)c(Cl)c1	0	0	0	0	0	0	-	-	-
O=Cc1ccc(/C=C2\c3ccccc3C(=O)N2c2ccccc2)o1	38	0	0	0	0	0	0	0	20
COC(=O)C1=C(C)N(Cc2cccc(C(F)(F)F)c2)C(=NCc2cccc(C(F)(F)F)c2)NC1c1ccc(Cl)cc1 (centres undefined)	0	0	0	0	0	0	-	-	-
CCCOc1ccc(CC(=O)NCCc2ccccc2)cc1OC	14	0	0	0	0	0	0	0	0
O=CN/C=C/c1cc(O)ccc1O	24	0	0	0	0	0	18	0	0
CCOC(=O)C1CCCN(c2c(NCCCN(C)Cc3ccccc3)c(=O)c2=O)C1 (centres undefined)	0	0	0	0	0	0	-	-	-
Cc1ccc2nc(-c3ccc(F)cc3)c(Cc3cccc(F)c3)n2c1	0	0	0	0	0	0	-	-	-
O=C1CCCC2=C1C1(CCCC1)N=C(Nc1nc3cc(Br)ccc3o1)N2	0	0	0	0	0	0	-	-	-
CCCN1C(=O)c2[nH]nc(-c3ccccc3)c2C1c1ccc(Br)cc1 (centres undefined)	0	0	0	0	0	0	-	-	-
O=C(CSc1nnc(Cc2ccccc2)o1)N1CCCC1	0	0	0	0	0	0	-	-	-
Oc1ccc(N=Nc2ccccc2-c2nn[nH]n2)c(O)c1	19	0	0	0	0	0	18	0	0
COC(=O)[C@]12C[C@H](CC(=O)NCc3ccccc3)C(=O)N(Cc3ccc4c(c3)OCO4)C1=C[C@H](COCc1ccccc1)O[C@@H]2C	0	0	0	0	0	0	-	-	-
O=C1CCCc2c1cc(C(=O)O)c(=O)n2-c1ccccc1	0	0	0	0	0	0	-	-	-
N=C1c2ccccc2CN1NC(=O)c1cccc(S(=O)(=O)N2CCCC2)c1	89	0	0	0	0	0	0	0	0
O=C1C=C(Nc2ccc(O)cc2)CC(c2ccco2)C1 (centres undefined)	0	0	0	0	0	0	-	-	-

Screens as filed in PubChem.
